# Laboratory results taken from ChEMBL document CHEMBL3046104, “Antifeedant diterpenoids against Tribolium castaneum from the stems and twigs of Ceriops tagal (Rhizophoraceae)” (Molecules, 2011).
# Columns and labels:
# [1] = tested on: Tribolium castaneum; experiment: Antifeedant activity against Tribolium castaneum (red flour beetle) assessed as reduction of food consumption at 100 ppm after 3 days by flour disk bioassay relative to control; assay type: functional
# In short: (§1)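 Adult T. castaneum from a lab colony kept in the dark at 28–30 °C, 70%–80% RH, starved 24 h. Treated flour disks (36–39 mg) air-dried overnight, then equilibrated 48 h at 28–30 °C. Twenty unsexed, group-weighed adults per vial for 3 days; uneaten disk weighed against controls. Insect-free treated vials corrected for solvent evaporation. Six replicates; 10–1000 ppm; EC50 by linear regression.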
# [2] = tested on: Tribolium castaneum; experiment: Antifeedant activity against Tribolium castaneum (red flour beetle) assessed as reduction of food consumption after 3 days by flour disk bioassay relative to control; assay type: functional, organism-based; in short: as §1
# [3] = tested on: Tribolium castaneum; experiment: Antifeedant activity against Tribolium castaneum (red flour beetle) assessed as reduction of food consumption at 30 ppm after 3 days by flour disk bioassay relative to control; assay type: functional; in short: as §1
# [4] = tested on: Tribolium castaneum; experiment: Antifeedant activity against Tribolium castaneum (red flour beetle) assessed as reduction of food consumption at 10 ppm after 3 days by flour disk bioassay relative to control; assay type: functional; in short: as §1
# [5] = tested on: Tribolium castaneum; experiment: Antifeedant activity against Tribolium castaneum (red flour beetle) assessed as reduction of food consumption at 1000 ppm after 3 days by flour disk bioassay relative to control; assay type: functional; in short: as §1
# [6] = tested on: Tribolium castaneum; experiment: Antifeedant activity against Tribolium castaneum (red flour beetle) assessed as reduction of food consumption at 300 ppm after 3 days by flour disk bioassay relative to control; assay type: functional; in short: as §1
SMILES,"level, % of control [1] [%]",EC50 [2] [ppm],"level, % of control [3] [%]","level, % of control [4] [%]","level, % of control [5] [%]","level, % of control [6] [%]"
C=C[C@@]1(C)CC[C@@]2(C)[C@@H](CC[C@@]3(C)[C@@H]2C=C(O)C(=O)[C@@]32CO2)C1 [TAGALSIN A],73.43,375.3,88.28,97.56,40.05,53.15
C=C[C@@]1(C)CC[C@@]2(C)[C@@H](CC[C@@]3(C)[C@@H]2C=C(O)C(=O)[C@]32CO2)C1 [TAGALSIN B],65.32,277.6,84.17,95.23,38.85,47.65
C=C[C@@]1(C)CC[C@@]2(C)[C@@H](CC[C@](C)(C(C)=O)[C@@H]2CC(=O)O)C1 [TAGALSIN H],63.26,285.4,73.72,92.86,35.41,49.12
CC(=O)O[C@@H]1C[C@H](O)[C@@]23CO[C@@H](O)[C@]1(C)[C@@H]2C[C@@H](O)[C@]1(C)[C@@H]3C(=O)[C@H](OC(C)=O)[C@@]2(C)[C@H](c3ccoc3)C[C@H]3O[C@]321 [TOOSENDANIN],–,66,–,–,–,–
